Data published in ChEMBL document CHEMBL1158783, “Neoflavonoids and related constituents from Nepalese propolis and their nitric oxide production inhibitory activity” (J Nat Prod, 2005).

system: not listed separately; assay: Cytotoxicity against mouse J774.1 cells at > 50 uM by MTT assay; type: cell-based; conditions: not given

With `C=CC(c1ccccc1)[C@@H]1C[C@@H](O)C=CC1=O` (stereo not given in full) as the compound, how does the Activity read?
Its Activity is “Active”.

Which Activity does the source give for `C=CC(c1ccccc1)[C@H]1C[C@@H](O)C=CC1=O` (stereo not given in full) here?
The Activity was “Active”.

system: J774.1; assay: Inhibition of LPS-induced NO production in mouse J774.1 cells after 24 hrs by Griess reagent assay; type: functional, cell-based; conditions: J774.1, 24 h
Outline: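 J774.1 cells grown in RPMI 1640 with penicillin G, streptomycin and 10% FCS, seeded at 1 × 10⁵ cells/well and left to adhere for 2 h at 37 °C, 5% CO₂. Fresh medium with LPS (10 µg/mL) plus compound was then added for 24 h. Supernatant nitrite was read with Griess reagent (10 min, room temperature, A550), medium-blank corrected, and compared with an LPS-only control. IC50 taken from the mean of four determinations.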

With `COc1ccc2c(c1O)O[C@@H]1c3ccc(O)cc3OC[C@H]21` as the compound, how does the IC50 read?
Its IC50 is 3.4 µM.

Which IC50 does the source give for `COc1ccc2c(c1)O[C@H]1c3ccc(O)c(O)c3OC[C@@H]21` here?
The IC50 was 5.4 µM.

Which IC50 does the source give for `C=C[C@H](C1=CC(=O)C(OC)=CC1=O)c1ccccc1` here?
Its IC50 is 10.2 µM.

With `C=C[C@@H](c1ccccc1)c1ccc(O)c(O)c1` as the compound, how does the IC50 read?
The IC50 was 8.4 µM.

For `C=C[C@@H](c1ccccc1)[C@@H]1C[C@@H](O)[C@@H](OC)C[C@@H]1O`, which IC50 is on record?
Its IC50 is 100 µM.

With `C=CC(c1ccccc1)[C@@H]1C[C@@H](O)C=CC1=O` (stereo not given in full) as the compound, how does the IC50 read?
The IC50 was 0.5 µM.

Which IC50 does the source give for `C=CC(c1ccccc1)[C@H]1C[C@@H](O)C=CC1=O` (stereo not given in full) here?
The IC50 was 0.5 µM.

With `C=C[C@@H](c1ccccc1)[C@@H]1C[C@@H](O)[C@@H](OC)CC1=O` as the compound, how does the IC50 read?
The IC50 was 13.2 µM.

With `C=C[C@H](c1ccccc1)[C@@H]1C[C@@H](O)[C@@H](OC)CC1=O` as the compound, how does the IC50 read?
Its IC50 is 9.6 µM.

Which IC50 does the source give for `C=CC(c1ccccc1)[C@H]1C[C@@H](O)C[C@@H](OC)C1=O` (stereo not given in full) here?
Its IC50 is 2.3 µM.

For `C=C[C@@H](c1ccccc1)c1ccc(O)cc1O`, which IC50 is on record?
The IC50 was 5.5 µM.

Which IC50 does the source give for `COC1=CC(=O)CCC1(O)C/C=C/c1ccccc1` (stereo not given) here?
The IC50 was 19.2 µM.

For `C=CC(c1ccccc1)[C@@H]1C[C@H](O)C(OC)=CC1=O` (stereo not given in full), which IC50 is on record?
The IC50 was 48.5 µM.

For `C=CC(c1ccccc1)[C@H]1C[C@@H](O)[C@@H](OC)CC1=O` (stereo not given in full), which IC50 is on record?
The IC50 was 9.6 µM.

For `O=C(/C=C/c1ccc(O)c(O)c1)OCCc1ccccc1` [CAFFEIC ACID PHENETHYL ESTER], which IC50 is on record?
The IC50 was 4.8 µM.

With `COc1cc(O)c(C(=O)c2ccccc2)cc1O` [CEAROIN] as the compound, how does the IC50 read?
Its IC50 is 15.4 µM.

With `O=C(/C=C/c1ccc(O)cc1)c1ccc(O)cc1O` [ISOLIQUIRITIGENIN] as the compound, how does the IC50 read?
Its IC50 is 29.3 µM.

For `C=CC(c1ccccc1)c1cc(O)c(OC)cc1O` (stereo not given) [OBTUSAQUINOL], which IC50 is on record?
The IC50 was 6.3 µM.
